Among the data in ChEMBL document CHEMBL1150815, “Blepharocalyxins C--E, three new dimeric diarylheptanoids, and related compounds from the seeds of Alpinia blepharocalyx” (2001) are EC50 values, retold here.

Molecules are shown by their SMILES.

Assay [1] can be described thus: Antiproliferative activity against mouse Colon 26-L5 cells by MTT assay. Particulars: read-out: ED50 (the source's name). It counts as functional. A digest of the protocol:
(§1)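 Cells grown in medium with 10% fetal calf serum, 0.1% sodium bicarbonate and 2 mM glutamine. Viability with and without agents measured by MTT assay. 5-Fluorouracil served as positive control. Activity expressed as ED50 in µM.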
(In general: Tetrazolium dyes change colour on reduction, which living cells bring about.)

The next assay concerns HT-1080. The assay is described as follows: Antiproliferative activity against human HT1080 cells by MTT assay. It counts as functional. Particulars: read-out: ED50 (the source's name). A digest of the protocol: as §1

With `Oc1ccc(CC[C@H]2CC=C[C@H](c3ccc(O)cc3)O2)cc1`, the EC50 in assay [1] turned out to be 71.2 µM; in the assay on HT-1080 it was 45.3 µM.
In the same order, the values of `Oc1ccc(CC[C@H]2CC(O)C(O)[C@@H](c3ccc(O)cc3)O2)cc1` (mixture of isomers) are 49.4 µM and 83.7 µM.
In the same order, the values of `Oc1ccc(/C=C/[C@@H]2C[C@H](CCc3ccc(O)cc3)O[C@@H]3C[C@H](CCc4ccc(O)cc4)O[C@H](c4ccc(O)cc4)[C@@H]23)cc1` [BLEPHAROCALYXIN D] are 3.61 µM and 25.7 µM.
For `Oc1ccc(/C=C/[C@H](C[C@@H](O)CCc2ccc(O)cc2)[C@@H]2[C@@H](c3ccc(O)cc3)O[C@@H](CCc3ccc(O)cc3)C[C@@H]2O)cc1` [BLEPHAROCALYXIN C], the figures for the EC50 (in assay [1]; in the assay on HT-1080) were 29.6 µM and 54.3 µM, respectively.
The like results for `Oc1ccc(CC[C@H]2C[C@H](O)[C@H](O)[C@@H](c3ccc(O)cc3)O2)cc1` were, in that order, 44.2 µM and over 100 µM.
The like results for `COc1cc(O)c([C@@H]2C[C@H](CCc3ccc(O)cc3)O[C@H](c3ccc(O)cc3)[C@H]2[C@H](/C=C/C[C@@H](O)CCc2ccc(O)cc2)c2ccc(O)cc2)c(O)c1C(=O)/C=C/c1ccc(O)cc1` [BLEPHAROCALYXIN E] were, in that order, 32.2 µM and 9.02 µM.
The like results for `O=c1[nH]cc(F)c(=O)[nH]1` [FLUOROURACIL] were, in that order, 0.53 µM and 8 µM.
Turning to `Oc1ccc(CC[C@H]2CC=C[C@@H](c3ccc(O)cc3)O2)cc1`, the values for the EC50 (in assay [1]; in the assay on HT-1080) were over 100 µM and 79.4 µM, respectively.
